The nature of assay [1]: Mean of EC50 value for FM3A cells/ mean of EC50 value for Plasmodium falciparum. It is filed as functional. The procedure, abridged: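 Selectivity is the mean EC50 against FM3A mouse mammary tumor cells divided by the mean EC50 against P. falciparum FCR-3.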
The test system of a further assay is FM3A. As to the kind of experiment: in vitro cytotoxicity against mouse mammary tumor in cell culture. It is filed as functional, cell-based. In a few lines: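 Mouse mammary tumor FM3A cells in culture, used as a mammalian cytotoxicity control; EC50 determined.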
Assay [2] concerns Mus musculus. Description: in vivo antimalarial activity against Plasmodium berghei infected mice (Mus musculus) on intraperitoneal administration. The class given is functional. Conditions: ip. In a few lines: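 Mice infected with P. berghei NK 65. Compounds were prepared in olive oil at various concentrations and injected intraperitoneally into groups of five mice once daily on days 0–3, starting on the day of infection. Parasitemia was measured on day 4, and ED50/ED90 were calculated by the earlier protocol.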

The test system of the next assay is Plasmodium falciparum. Description: In vitro antimalarial activity for Plasmodium falciparum. It is filed as functional, organism-based. In a few lines:
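Chloroquine-sensitive P. falciparum FCR-3 strain cultured in vitro; EC50 determined.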

Assay [3] concerns Mus musculus. As to the kind of experiment: In vivo antimalarial activity against Plasmodium berghei infected mice (Mus musculus) on oral administration. The class given is functional. The procedure, abridged: (§1)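 Mice infected with P. berghei NK 65. Compounds were prepared in olive oil at various concentrations and given orally to groups of five mice once daily on days 0–3, starting on the day of infection. Parasitemia was read on day 4, and ED50/ED90 were derived by the earlier protocol.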

For assay [4], the system named is Mus musculus. Description: in vivo antimalarial activity against Plasmodium berghei infected mice (Mus musculus) on oral administration. The class given is functional. The procedure, abridged:
as §1

pEC50: −log10 of the molar value.

In turn, `C1CCCCCC2(CCCCC1)OOCCCCOO2` returned a Selectivity in assay [1] of 170. In addition, the pEC50 in the assay with FM3A was 4.77. For the same compound, in the assay on Mus musculus [2], the 50% effect level (ED50) was put at a dose of 48 mg/kg and the ED90 is 65 mg/kg. The pEC50 with Plasmodium falciparum was 7.00.
For `C1CCCCCC2(CCCCC1)OOCCCCCCOO2`, the Selectivity in assay [1] is reported as 1600. Also, the pEC50 with FM3A was 4.80; with Plasmodium falciparum, 8.00. This compound also had an ED50 in the assay with Mus musculus [2] of 160 mg/kg. In the assay with Mus musculus [2], this compound registered an ED90 of over 200 mg/kg.
In the case of `C1COOC2(OOC1)C1CC3CC(C1)CC2C3`, the Selectivity in assay [1] is 1160. Also, the pEC50 with FM3A was 4.24; in the assay on Plasmodium falciparum, 7.30. This compound displayed an ED50 in the assay on Mus musculus [2] of 100 mg/kg.
In assay [1], `CCCCCCC1(CCCCCC)OOCCCOO1` came in with a Selectivity of 95. In addition, the pEC50 with FM3A is 4.72. In the assay with Mus musculus [2], this compound came in with a median effective dose (ED50) of 60 mg/kg and an ED90 of 91 mg/kg. Further, the negative logarithm of the EC50 (pEC50) in the assay with Plasmodium falciparum is 6.70.
Taken in the same sequence, the figures for `CCCCCC1(CCCCC)OOCCCOO1` were 110, 4.47, 30 mg/kg, 58 mg/kg and 6.51.
As for `C[C@@H]1CC[C@H]2[C@@H](C)C(=O)O[C@@H]3O[C@@]4(C)CC[C@@H]1[C@]32OO4` [ARTEMISININ], the Selectivity in assay [1] came to 1000. Moreover, the figures for the ED50 in the assay with Mus musculus [3] and with Mus musculus [2] were 13 mg/kg and 5 mg/kg, respectively. Besides, the ED90 with Mus musculus [4] worked out at 89 mg/kg; in the assay with Mus musculus [2], 32 mg/kg. Also, in the assay on Plasmodium falciparum, the pEC50 was 8.00.
Regarding `C1CCCCCC2(CCCCC1)OOCCCCCCCCOO2`, in assay [1], the Selectivity was found to be 17. The values for the pEC50 in the assay on FM3A and in the assay with Plasmodium falciparum were 4.54 and 5.77, respectively.
For `C1CCCCCC2(CCCCC1)OOCCCCCOO2` the same measures were 43, 4.92 and 6.55.
As to `CC(C)(C)C1CCC2(CC1)OOCCCOO2`, the Selectivity in assay [1] amounted to 10000. Also, the ED50 in the assay with Mus musculus [3] came out at 52 mg/kg; in the assay on Mus musculus [2], 15 mg/kg. Besides, the ED90 with Mus musculus [4] amounted to 84 mg/kg; in the assay with Mus musculus [2], 30 mg/kg. For the same compound, the negative-log EC50 (pEC50) is 4.52 in the assay on FM3A and 8.52 in the assay with Plasmodium falciparum.
In the case of `C1CCCCCC2(CCCCC1)OOCCCOO2`, in assay [1], the Selectivity is 320. The values for the ED50 in the assay with Mus musculus [3] and with Mus musculus [2] were 20 mg/kg and 12 mg/kg, respectively. The ED90 in the assay with Mus musculus [4] worked out at 40 mg/kg; with Mus musculus [2] it was 20 mg/kg. Moreover, the results for the pEC50 with FM3A and with Plasmodium falciparum were 5.10 and 7.60, respectively.

In general, pEC50 refers to −log10 of the EC50, conventionally taken in molar units. Lower therefore signals a large EC50. For orientation: ED50 means the midpoint of the dose-response relation. A higher ED50 goes with weaker potency.

Source of the values: ChEMBL document CHEMBL1134771, “Synthesis and antimalarial activity of novel medium-sized 1,2,4,5-tetraoxacycloalkanes” (J Med Chem, 2001).
